This is an account of results in ChEMBL document CHEMBL1177719 (J Med Chem, 2010).

Active and inactive are the calls of the source. The rule behind the calls is not given here.

Data set [1] addresses NAD(P)H dehydrogenase [quinone] 1 (Mus musculus) (UniProt Q64669). In words: Induction of quinone reductase 1 in mouse Hepa 1c1c7 cells assessed as drug level required to double enzyme activity by MTT assay. (In general: Formazan colour is commonly taken as a measure of viable cells.)
In data set [2] the test system is HEK293. Nature of the data set: Cytotoxicity against human HEK293 cells at 34 uM. The class given is cell-based. Particulars: hek293, 34 µM.
For data set [3], the system named is HEK293. Nature of the data set: Inhibition of TNF-alpha-induced NF-kappaB activity expressed in HEK293 cells at 34 uM after 48 hrs by luciferase reporter gene assay relative to control. The class given is cell-based. The essentials: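 Stably transfected 293 cells carrying an NFκB response element–luciferase reporter, exposed to TNFα plus compound for 48 h, then assayed for luciferase. Activity expressed as % of TNFα-treated control. IC₅₀ from five serial dilutions, mean of two experiments.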

A short description of data set [4]: Antioxidant activity assessed as DPPH scavenging activity at 340 uM after 30 mins. In kind it is functional. For orientation: DPPH is a stable violet radical that fades when it is reduced.
Another data set has as its target T1, Aromatase (Homo sapiens, UniProt P11511).
T1 sequence (P11511 whole entry): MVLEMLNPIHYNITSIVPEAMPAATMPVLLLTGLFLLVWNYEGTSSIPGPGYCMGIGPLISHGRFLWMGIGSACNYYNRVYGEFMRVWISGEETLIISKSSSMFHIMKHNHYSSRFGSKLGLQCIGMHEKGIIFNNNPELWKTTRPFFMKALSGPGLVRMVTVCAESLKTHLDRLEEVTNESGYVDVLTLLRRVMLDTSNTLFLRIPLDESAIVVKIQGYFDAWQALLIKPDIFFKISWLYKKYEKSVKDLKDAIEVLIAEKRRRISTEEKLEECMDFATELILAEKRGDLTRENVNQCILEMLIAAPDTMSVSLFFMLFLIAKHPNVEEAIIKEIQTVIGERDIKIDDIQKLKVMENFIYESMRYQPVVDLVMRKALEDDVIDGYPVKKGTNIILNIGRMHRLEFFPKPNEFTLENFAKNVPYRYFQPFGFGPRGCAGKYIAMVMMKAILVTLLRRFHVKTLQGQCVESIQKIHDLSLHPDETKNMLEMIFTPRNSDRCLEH
Conditions: read-out: INH.

A further data set relates to RAW264.7. Nature of the data set: Inhibition of LPS-induced COX2 expression in mouse RAW264.7 cells at 34 uM treated 15 mins before LPS challenge measured after 18 hrs by immunoblotting. The class given is functional, cell-based. The essentials:
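RAW 264.7 cells pretreated with samples 15 min, then LPS 1 μg/mL for 18 h. Lysates (30 μg protein) run on 8% SDS-PAGE, transferred to PVDF, probed with primary and HRP secondary antibodies, ECL detection. β-actin internal control; band density quantified relative to the LPS-only control; duplicate experiment.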
In general terms: A western blot detects proteins with antibodies after separation by electrophoresis.

The test system of another data set is MCF7. Nature of the data set: Cytotoxicity against human MCF7 cells assessed as cell survival at 20 ug/ml after 72 hrs by sulforhodamine B method. The class given is functional. Conditions: MCF7, 72 h, read-out: Activity. The essentials: (§1)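 Sulforhodamine B assay. KB or MCF7 cells plated with samples and held 72 h at 37 °C, 5% CO₂. Fixed 1 h in 10% trichloroacetic acid, stained with 0.4% SRB in 1% acetic acid, dye taken up in 10 mM Tris.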

The nature of data set [5]: Antioxidant activity assessed as nitric oxide scavenging activity at 60 uM. In kind it is functional. The essentials:
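Compounds diluted tenfold in PBS and incubated with sodium nitroprusside (final compound 60 μM, SNP 5 mM) for 3 h at room temperature. Nitrite measured by Griess reagent, absorbance 540 nm. % inhibition given as average of triplicates ± standard deviation.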

A further data set concerns KB. Nature of the data set: Cytotoxicity against human KB cells assessed as cell survival at 20 ug/ml after 72 hrs by sulforhodamine B method. In kind it is functional. Conditions: read-out: Activity. The essentials: as §1
The target of data set [6] is T2, Prostaglandin G/H synthase 1 (Ovis aries) (UniProt P05979).
T2 sequence (whole entry): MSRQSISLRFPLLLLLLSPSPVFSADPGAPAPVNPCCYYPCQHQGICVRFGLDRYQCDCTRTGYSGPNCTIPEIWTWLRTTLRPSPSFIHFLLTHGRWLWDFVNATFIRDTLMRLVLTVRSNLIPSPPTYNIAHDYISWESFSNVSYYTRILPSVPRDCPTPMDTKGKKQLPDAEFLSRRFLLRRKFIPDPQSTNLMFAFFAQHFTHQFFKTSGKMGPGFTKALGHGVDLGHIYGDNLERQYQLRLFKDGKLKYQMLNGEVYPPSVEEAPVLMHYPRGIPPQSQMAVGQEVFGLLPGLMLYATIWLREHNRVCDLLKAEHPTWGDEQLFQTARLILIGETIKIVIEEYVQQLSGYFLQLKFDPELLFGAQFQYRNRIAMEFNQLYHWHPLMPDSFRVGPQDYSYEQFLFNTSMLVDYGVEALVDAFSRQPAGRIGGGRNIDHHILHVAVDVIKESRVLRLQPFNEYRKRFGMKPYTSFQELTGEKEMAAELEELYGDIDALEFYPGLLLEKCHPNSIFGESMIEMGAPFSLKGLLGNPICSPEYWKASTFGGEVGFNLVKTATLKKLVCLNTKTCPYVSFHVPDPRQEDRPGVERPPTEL
Nature of the data set: Inhibition of sheep seminal vesicles COX1 assessed as PGE2 production at 34 uM after 10 mins by ELISA relative to control. The essentials: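 Sheep seminal vesicle COX-1; reaction started with arachidonic acid, 10 min at room temperature, stopped with 27.8 μM indomethacin. PGE₂ quantified by competitive ELISA (PGE₂-acetylcholinesterase tracer, Ellman's reagent, 412 nm) against a PGE₂ standard curve. Result as % of solvent control; IC₅₀ from dose-response curves.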

Chain of NAD(P)H dehydrogenase [quinone] 1 (Mus musculus) (Q64669 whole entry): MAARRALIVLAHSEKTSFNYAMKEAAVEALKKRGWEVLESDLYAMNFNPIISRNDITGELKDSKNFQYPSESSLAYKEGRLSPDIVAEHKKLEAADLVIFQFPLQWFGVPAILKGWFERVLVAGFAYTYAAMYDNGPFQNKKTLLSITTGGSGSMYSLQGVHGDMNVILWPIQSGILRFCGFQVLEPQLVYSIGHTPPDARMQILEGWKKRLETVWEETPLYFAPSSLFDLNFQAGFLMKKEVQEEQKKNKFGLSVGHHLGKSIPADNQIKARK

`O=S(=O)([O-])Oc1ccc(/C=C/c2cc(OS(=O)(=O)[O-])cc(OS(=O)(=O)[O-])c2)cc1.[K+].[K+].[K+]`: in data set [1], the CD was greater than 11.7 µM. Moreover, the Activity result in the data set with HEK293 [2] is “Non-toxic”; in data set [5], 1.6%. The inhibition turned out to be 36.7% in the data set on HEK293 [3], 0.4% in data set [4] and 37.8% in [6]. Moreover, the inhibition at 34 µM on Aromatase was determined as 28.5%. In addition, the inhibition result with RAW264.7 is “inactive”. For the same molecule, the viability at 20 µg/mL in the data set with MCF7 worked out at 107%; with KB, 78.1%.
Regarding `O=S(=O)([O-])Oc1cc(/C=C/c2ccc(O)cc2)cc(OS(=O)(=O)[O-])c1.[K+].[K+]`, the CD in data set [1] was greater than 10.1 µM. In addition, the Activity result was “Non-toxic” in the data set with HEK293 [2] and 1.2% in data set [5]. Besides, the values for the inhibition (in the data set on HEK293 [3]; in [4]; in data set [6]) were 42.5%, 14.5% and 30.9%, respectively. Moreover, the inhibition at 34 µM on Aromatase is 20.5%. In the data set with RAW264.7, the inhibition entry is “inactive”. Also, the figures for the viability at 20 µg/mL in the data set on MCF7 and with KB were 97.2% and 84.2%, respectively.
As to `O=S(=O)([O-])Oc1cc(O)cc(/C=C/c2ccc(O)cc2)c1.[K+]`, the CD in data set [1] was found to be 2.6 µM. Further, the Activity result with HEK293 [2] is “Non-toxic”; in [5], 24.7%. Besides, the inhibition in the data set on HEK293 [3] came to 33%; in data set [4] it was 68%; in data set [6], 74.3%. Moreover, the inhibition at 34 µM on Aromatase came out at 28.2%. Also, the inhibition entry in the data set with RAW264.7 was “inactive”. The values for the viability at 20 µg/mL with MCF7 and in the data set on KB were 51.7% and 70.3%, respectively.
As for `O=S(=O)([O-])Oc1ccc(/C=C/c2cc(O)cc(O)c2)cc1.[K+]`, the CD in data set [1] was greater than 6.9 µM. The results for the Activity result (with HEK293 [2]; in data set [5]) were “Non-toxic” and 10.3%, respectively. The inhibition with HEK293 [3] stood at 64%; in data set [4], 42.8%; in data set [6], 63.2%. Moreover, the inhibition at 34 µM at Aromatase is 30.4%. Besides, in the data set with RAW264.7, the inhibition entry is “inactive”. Besides, the viability at 20 µg/mL in the data set with MCF7 was 103%; with KB, 108%.
